# Published values from different studies.
# Compare with care: the assays were run in different laboratories.
# PTGS2: Prostaglandin G/H synthase 2 (PTGS2, Homo sapiens, UniProt P35354)
# DYRK1B: Dual specificity tyrosine-phosphorylation-regulated kinase 1B (DYRK1B, Homo sapiens, UniProt Q9Y463)
SMILES,target,effect on,action,method,concentration,endpoint,result
O=c1cc(-c2ccc(O)cc2)oc2cc(O)cc(O)c12,PTGS2,enzyme activity,inhibitor,,0.49 µg/mL,inhibition,16.4%
Cc1cnc(Nc2ccc(OCCN3CCCC3)cc2)nc1Nc1cccc(S(=O)(=O)NC(C)(C)C)c1,"Bromodomain testis-specific protein, BD1 (BRDT, Homo sapiens, UniProt Q58F21)",thermal stability,,DSF,10 µM,ΔTm,3.38 °C
O=C(O)c1ccc(O)cc1,PTGS2,enzyme activity,inhibitor,,0.49 µg/mL,inhibition,19.4%
Cc1cc2c(cc1N1C(=O)c3cccc4c(Cl)ccc(c34)C1=O)n(C)c(=O)n2C,"Transcription intermediary factor 1-beta (TRIM28, Homo sapiens, UniProt Q13263)",thermal stability,,DSF,10 µM,ΔTm,0.3 °C
O=C(O)c1ccc2c(c1)nc(Nc1cccc(F)c1)c1ccncc12,DYRK1B,enzyme activity,inhibitor,radiometric,1 µM,remaining activity,13%
C[S+]([O-])c1ccc(-c2nc(-c3ccncc3)c(-c3ccc(F)cc3)[nH]2)cc1 (centres unmarked),"Bromodomain testis-specific protein, BD2 (BRDT, Homo sapiens, UniProt Q58F21)",thermal stability,,DSF,10 µM,ΔTm,0.59 °C
NS(=O)(=O)c1ccc(Nc2nc(-c3ccc(F)cc3)c3ccccc3n2)cc1,"CREB-binding protein (CREBBP, Homo sapiens, UniProt Q92793)",binding,,competition with immobilised ligand,1 µM,remaining binding,54%
O=C(O)c1ccc2c(c1)nc(Nc1ccc(F)c(Cl)c1)c1ncncc12,DYRK1B,enzyme activity,inhibitor,radiometric,1 µM,remaining activity,60%
